Data from ChEMBL document CHEMBL1123706, “Design of alternate substrate inhibitors of serine proteases. Synergistic use of alkyl substitution to impede enzyme-catalyzed deacylation” (J Med Chem, 1987).

What was measured:
[1] = target: T1, Neutrophil elastase (Homo sapiens, UniProt P08246); experiment: Binding affinity against human leukocyte elastase was determined
T1 sequence (P08246 whole entry): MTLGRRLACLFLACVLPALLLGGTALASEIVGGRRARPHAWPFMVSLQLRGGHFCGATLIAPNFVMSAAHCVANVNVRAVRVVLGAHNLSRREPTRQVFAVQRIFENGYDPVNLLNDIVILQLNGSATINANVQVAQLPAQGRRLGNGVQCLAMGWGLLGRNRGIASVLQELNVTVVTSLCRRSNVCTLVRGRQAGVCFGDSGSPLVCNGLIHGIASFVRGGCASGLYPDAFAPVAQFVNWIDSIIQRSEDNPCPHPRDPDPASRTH
Method in brief: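 Elastase purified from human leukocytes and assayed by the progress-curve method. Enzyme turnover of a fluorogenic coumarin substrate at about 0.04 Km served as a probe of free enzyme. Buffer was 25 mM K+ HEPES, 1 M NaCl, 0.1% Brij 35, pH 7.8, 25 °C. Read-out was fluorescence at 400 nm excitation and 505 nm emission.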

[2] = target: T2, Neutrophil elastase (Homo sapiens) (UniProt P08246)
T2 sequence (whole entry): T1 sequence (P08246 whole entry)

[3] = target: T2, Neutrophil elastase (Homo sapiens); experiment: Rate of deacylation by human leukocyte elastase
Method in brief: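 Otherwise, acyl enzyme was prepared and isolated on Sephadex G-25 at low pH. Deacylation was followed as the return of activity after dilution into assay buffer containing fluorogenic substrate.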

Row | Compound | Ki [1] | k1 [2] | k off [3]
1 | CCc1cccc2nc(N)oc(=O)c12 | 5100 nM | – | –
2 | CCCNc1nc2ccccc2c(=O)o1 | 91 nM | – | –
3 | Nc1nc2ccccc2c(=O)o1 | 63000 nM | – | –
4 | CNc1nc2ccccc2c(=O)o1 | 6900 nM | – | –
5 | CNc1nc2cccc(C)c2c(=O)o1 | 31000 nM | 4800 M⁻¹ s⁻¹ | 0.15 s⁻¹
6 | CCCCNc1nc2ccccc2c(=O)o1 | 84 nM | – | –
7 | CC(C)Nc1nc2ccccc2c(=O)o1 | 52 nM | 59000 M⁻¹ s⁻¹ | 0.003 s⁻¹
8 | CCCCCCNc1nc2ccccc2c(=O)o1 | 3600 nM | – | –
9 | CCNc1nc2ccccc2c(=O)o1 | 51 nM | – | –

Compounds with a lower Ki [1], results first:

Row | Ki [1] | k1 [2] | k off [3] | Compound
10 | 43 nM | – | – | CCC(C)Nc1nc2ccccc2c(=O)o1 (centres undefined)
11 | 34 nM | – | – | CCNc1nc2cccc(C)c2c(=O)o1
12 | 23 nM | – | – | CCCCNc1nc2cccc(C)c2c(=O)o1
13 | 6 nM | 56000 M⁻¹ s⁻¹ | 0.00034 s⁻¹ | CCCNc1nc2cccc(C)c2c(=O)o1
14 | 4.2 nM | 130000 M⁻¹ s⁻¹ | 0.00053 s⁻¹ | CCCCNc1nc2cccc(CC)c2c(=O)o1
15 | 1.5 nM | – | – | Cc1cccc2nc(NC(C)C)oc(=O)c12
16 | 0.94 nM | – | – | CCc1cccc2nc(NC(C)C)oc(=O)c12
